Experimental data as given in ChEMBL document CHEMBL4428034, “Bioactive Isoprenoid-Derived Natural Products from a Dongsha Atoll Soft Coral Sinularia erecta” (J Nat Prod, 2016).
pIC50: −log10 of the molar value.

Tests used:
Neutrophil [1] = test: Anti-inflammatory activity in FMLP/CB-stimulated human neutrophils assessed as inhibition of superoxide generation at 10 uM preincubated for 5 mins followed by cytochalasin B and FMLP stimulation for 3 mins and 10 mins respectively by ferricytochrome c reduction based assay relative to control; type: functional
Outline: (§1)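 Percent inhibition at 10 μM relative to control in fMLP/CB-stimulated human neutrophils. Values are mean ± SEM (n = 3), with significance tested against the control value.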

Neutrophil [2] = test: Anti-inflammatory activity in FMLP/CB-stimulated human neutrophils assessed as inhibition of superoxide generation preincubated for 5 mins followed by cytochalasin B and FMLP stimulation for 3 mins and 10 mins respectively by ferricytochrome c reduction based assay; type: functional, cell-based
Outline: (§2)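 In fMLP/CB-stimulated human neutrophils, IC50 was taken as the concentration giving 50% inhibition. Values are mean ± SEM (n = 3).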

Neutrophil [3] = test: Anti-inflammatory activity in FMLP/CB-stimulated human neutrophils assessed as inhibition of elastase release at 10 uM preincubated for 5 mins followed by FMLP/CB stimulation for 10 mins using MeO-Suc-Ala-Ala-Pro-Val-p-nitroanilide as substrate relative to control; type: functional; outline: as §1
Neutrophil [4] = test: Anti-inflammatory activity in FMLP/CB-stimulated human neutrophils assessed as inhibition of elastase release preincubated for 5 mins followed by FMLP/CB stimulation for 10 mins using MeO-Suc-Ala-Ala-Pro-Val-p-nitroanilide as substrate; type: functional, cell-based; outline: as §2
K562 = test: Cytotoxicity against human K562 cells assessed as growth inhibition after 3 days by alamar blue assay; type: functional, cell-based; details: K562, 72 h
MOLT-4 = test: Cytotoxicity against human MOLT4 cells assessed as growth inhibition after 3 days by alamar blue assay; type: functional, cell-based; details: MOLT-4, 72 h
Outline: (§3)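 Cells were seeded at 5 × 10^3 to 1 × 10^4 per well and kept in a humidified 5% CO2 incubator. After 3 days in culture, Alamar Blue was added for 4 h and absorbance read at 595 nm. IC50 is the concentration that reduced cell growth by 50%.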

CCRF-CEM = test: Cytotoxicity against human CCRF-CEM cells assessed as growth inhibition after 3 days by alamar blue assay; type: functional, cell-based; details: 72 h; outline: as §3

Row | Compound | pIC50 (Neutrophil [2]) | pIC50 (Neutrophil [4]) | inhibition at 10 µM (Neutrophil [1]) | inhibition at 10 µM (Neutrophil [3]) | pIC50 (K562) | pIC50 (MOLT-4) | pIC50 (CCRF-CEM)
1 | COC(=O)[C@@]1(CCl)O[C@@]2(O)C[C@H]1C[C@@H](O)[C@]13O[C@H]1[C@H](C[C@@]1(C)CC(=O)[C@H](C2)O1)OC3=O | < 5.00 | < 5.00 | 7% | 14% | – | – | –
2 | C=C(C)[C@@H]1CCC(=C)[C@@H](OO)CCC(=C)[C@H]2CC[C@@](C)(O2)[C@@H](O)C1 | < 5.00 | < 5.00 | 24% | 33% | 5.04 | – | –
3 | CCCCCCCCC/C(C)=C\C(=O)NCCc1ccc(O)cc1 | < 5.00 | 6.00 | 48% | 102% | – | 5.01 | 5.20
4 | C=C(C)[C@H]1CC(=O)[C@@H]2[C@@H](C1)[C@H]1C(=O)O[C@H]3C[C@@]4(C)O[C@@H]2C(=O)[C@H]4[C@@H]13 | < 5.00 | < 5.00 | 16% | 18% | – | – | –

The next lines start with results.

Row | pIC50 (Neutrophil [2]) | pIC50 (Neutrophil [4]) | Compound | inhibition at 10 µM (Neutrophil [1]) | inhibition at 10 µM (Neutrophil [3]) | pIC50 (K562) | pIC50 (MOLT-4) | pIC50 (CCRF-CEM)
5 | 7.15 | 6.52 | CC[C@H](Nc1ncnc2[nH]cnc12)c1nc2cccc(F)c2c(=O)n1-c1ccccc1 [IDELALISIB] | 103% | 100% | – | – | –
6 | 5.07 | 5.42 | C=C(C(=O)OC)[C@H]1CC(=O)C[C@@H]2O[C@@H]3[C@H](C[C@](C)(O)CC2=O)OC(=O)[C@@]32O[C@@H]2C1 | 55% | 93% | – | – | –
7 | < 5.00 | < 5.00 | C=C(C)C(CCC(C)=O)C[C@@H]1O[C@@]1(C)C/C=C/C(C)=O (stereo partly specified) | 13% | 17% | 5.07 | 5.01 | –
8 | < 5.00 | < 5.00 | C=C(C)[C@@H]1CCC2=C[C@H](C[C@@]3(C)CC(=O)[C@H](CC(=O)C1)O3)OC2=O | 15% | 19% | – | – | –
9 | 5.64 | 6.05 | C=C(C)[C@@H]1C[C@H]2O[C@](O)(C1)C[C@@H](OC(C)=O)C(=O)/C=C(/C)C[C@@H]1OC(=O)[C@]23O[C@@H]13 | 100% | 113% | – | – | –
